Results: ChEMBL document CHEMBL5058577, “EUbOPEN Chemogenomics Library 2 (Multiplex)” (2022)

Test system: U2OS
Test: Multiplex assay against U2OS
Type: toxicity, cell-based
Conditions: human
Outline: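 Cells were classed with CellPathfinder machine-learning gating, first as Hoechst high-intensity objects or normal cells, then (normal cells) as healthy, pyknosed or fragmented nuclei, and finally (pyknosed cells) as mitotic or apoptotic. Staining of live cells at seeding used Hoechst33342, BioTracker Green Microtubule Cytoskeleton Dye, MitoTracker Red and Annexin V Alexa Fluor 680, with imaging on a CQ1 microscope at 37°C and 5% CO2 after compound addition. Tubulin, mitochondrial-mass and membrane-permeability phenotypes are per cents of healthy-nucleus cells.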

[1] = 12 h, 1 µM, compound concentration 1 uM, replicate 1
[2] = 12 h, 1 µM, compound concentration 1 uM, replicate 2
[3] = 12 h, 10 µM, compound concentration 10 uM, replicate 1
[4] = 12 h, 10 µM, compound concentration 10 uM, replicate 2
[5] = 24 h, 1 µM, compound concentration 1 uM, replicate 1
[6] = 24 h, 1 µM, compound concentration 1 uM, replicate 2
[7] = 24 h, 10 µM, compound concentration 10 uM, replicate 1
[8] = 24 h, 10 µM, compound concentration 10 uM, replicate 2
[9] = 48 h, 1 µM, compound concentration 1 uM, replicate 1
[10] = 48 h, 1 µM, compound concentration 1 uM, replicate 2
[11] = 48 h, 10 µM, compound concentration 10 uM, replicate 1
[12] = 48 h, 10 µM, compound concentration 10 uM, replicate 2

With N#Cc1cc(F)cc(-c2nc(-c3ccc(F)cn3)no2)c1 the “Population Apoptotic (%)” value [1] was 55%, the “Population Fragmented Nuclei (%)” value [1] was 24% and the “Population Healthy Nuclei (%)” value [1] was 65%. For the same compound, the “Population Hoechst High Intensity Objects (%)” value [1] was 1%, the “Population Membrane Permeable-Phenotype (%)” value [1] was 5% and the “Population Mitochondria Different-Phenotype (%)” value [1] was 0%. For the same compound, the “Population Mitotic Cells (%)” value [1] was 44%, the “Population Normal (%)” value [1] was 98% and the “Population Pyknosed Nuclei (%)” value [1] was 10%. The “Population Tubulin-Different-Phenotype (%)” value [1] was 3%, the “Total Cell Count” value [1] was 178 and the “Population Apoptotic (%)” value [2] was 100%. The “Population Fragmented Nuclei (%)” value [2] was 17%, the “Population Healthy Nuclei (%)” value [2] was 79% and the “Population Hoechst High Intensity Objects (%)” value [2] was 0%. For the same compound, the “Population Membrane Permeable-Phenotype (%)” value [2] was 6%, the “Population Mitochondria Different-Phenotype (%)” value [2] was 5% and the “Population Mitotic Cells (%)” value [2] was 0%. The “Population Normal (%)” value [2] was 99%, the “Population Pyknosed Nuclei (%)” value [2] was 4% and the “Population Tubulin-Different-Phenotype (%)” value [2] was 2%. The “Total Cell Count” value [2] was 101, the “Population Apoptotic (%)” value [3] was 76% and the “Population Fragmented Nuclei (%)” value [3] was 33%. The “Population Healthy Nuclei (%)” value [3] was 59%, the “Population Hoechst High Intensity Objects (%)” value [3] was 1% and the “Population Membrane Permeable-Phenotype (%)” value [3] was 8%. The “Population Mitochondria Different-Phenotype (%)” value [3] was 2%, the “Population Mitotic Cells (%)” value [3] was 23% and the “Population Normal (%)” value [3] was 98%. For the same compound, the “Population Pyknosed Nuclei (%)” value [3] was 6%, the “Population Tubulin-Different-Phenotype (%)” value [3] was 2% and the “Total Cell Count” value [3] was 196. For the same compound, the “Population Apoptotic (%)” value [4] was 88%, the “Population Fragmented Nuclei (%)” value [4] was 12% and the “Population Healthy Nuclei (%)” value [4] was 81%. The “Population Membrane Permeable-Phenotype (%)” value [4] was 7%, the “Population Mitochondria Different-Phenotype (%)” value [4] was 4% and the “Population Mitotic Cells (%)” value [4] was 11%. For the same compound, the “Population Tubulin-Different-Phenotype (%)” value [4] was 1%, the “Total Cell Count” value [4] was 151 and the “Population Apoptotic (%)” value [5] was 90%. For the same compound, the “Population Fragmented Nuclei (%)” value [5] was 22%, the “Population Healthy Nuclei (%)” value [5] was 66% and the “Population Hoechst High Intensity Objects (%)” value [5] was 4%. For the same compound, the “Population Membrane Permeable-Phenotype (%)” value [5] was 8%, the “Population Mitochondria Different-Phenotype (%)” value [5] was 0% and the “Population Mitotic Cells (%)” value [5] was 9%. The “Population Normal (%)” value [5] was 95%, the “Population Pyknosed Nuclei (%)” value [5] was 11% and the “Population Tubulin-Different-Phenotype (%)” value [5] was 4%. For the same compound, the “Total Cell Count” value [5] was 197, the “Population Fragmented Nuclei (%)” value [6] was 8% and the “Population Healthy Nuclei (%)” value [6] was 84%. The “Population Hoechst High Intensity Objects (%)” value [6] was 0%, the “Population Membrane Permeable-Phenotype (%)” value [6] was 2% and the “Population Mitochondria Different-Phenotype (%)” value [6] was 3%. The “Population Mitotic Cells (%)” value [6] was 10%, the “Population Normal (%)” value [6] was 99% and the “Population Pyknosed Nuclei (%)” value [6] was 8%. For the same compound, the “Population Tubulin-Different-Phenotype (%)” value [6] was 2%, the “Total Cell Count” value [6] was 126 and the “Population Apoptotic (%)” value [7] was 93%. For the same compound, the “Population Fragmented Nuclei (%)” value [7] was 32%, the “Population Healthy Nuclei (%)” value [7] was 60% and the “Population Hoechst High Intensity Objects (%)” value [7] was 1%. For the same compound, the “Population Membrane Permeable-Phenotype (%)” value [7] was 7%, the “Population Mitochondria Different-Phenotype (%)” value [7] was 0% and the “Population Mitotic Cells (%)” value [7] was 6%. For the same compound, the “Population Normal (%)” value [7] was 98%, the “Population Pyknosed Nuclei (%)” value [7] was 7% and the “Population Tubulin-Different-Phenotype (%)” value [7] was 2%. The “Total Cell Count” value [7] was 230, the “Population Apoptotic (%)” value [8] was 88% and the “Population Fragmented Nuclei (%)” value [8] was 9%. The “Population Healthy Nuclei (%)” value [8] was 85%, the “Population Hoechst High Intensity Objects (%)” value [8] was 0% and the “Population Membrane Permeable-Phenotype (%)” value [8] was 5%. The “Population Mitochondria Different-Phenotype (%)” value [8] was 1%, the “Population Mitotic Cells (%)” value [8] was 11% and the “Population Normal (%)” value [8] was 99%. The “Population Pyknosed Nuclei (%)” value [8] was 4%, the “Population Tubulin-Different-Phenotype (%)” value [8] was 1% and the “Total Cell Count” value [8] was 216. For the same compound, the “Population Apoptotic (%)” value [9] was 96%, the “Population Fragmented Nuclei (%)” value [9] was 18% and the “Population Healthy Nuclei (%)” value [9] was 71%. The “Population Hoechst High Intensity Objects (%)” value [9] was 1%, the “Population Membrane Permeable-Phenotype (%)” value [9] was 4% and the “Population Mitochondria Different-Phenotype (%)” value [9] was 0%. For the same compound, the “Population Mitotic Cells (%)” value [9] was 3%, the “Population Normal (%)” value [9] was 98% and the “Population Pyknosed Nuclei (%)” value [9] was 9%. The “Population Tubulin-Different-Phenotype (%)” value [9] was 2%, the “Total Cell Count” value [9] was 290 and the “Population Apoptotic (%)” value [10] was 100%. For the same compound, the “Population Fragmented Nuclei (%)” value [10] was 15%, the “Population Healthy Nuclei (%)” value [10] was 79% and the “Population Mitochondria Different-Phenotype (%)” value [10] was 3%. For the same compound, the “Population Mitotic Cells (%)” value [10] was 0%, the “Population Pyknosed Nuclei (%)” value [10] was 5% and the “Population Tubulin-Different-Phenotype (%)” value [10] was 1%. For the same compound, the “Total Cell Count” value [10] was 199, the “Population Apoptotic (%)” value [11] was 85% and the “Population Fragmented Nuclei (%)” value [11] was 30%. For the same compound, the “Population Healthy Nuclei (%)” value [11] was 62%, the “Population Hoechst High Intensity Objects (%)” value [11] was 1% and the “Population Membrane Permeable-Phenotype (%)” value [11] was 6%. The “Population Mitochondria Different-Phenotype (%)” value [11] was 2%, the “Population Mitotic Cells (%)” value [11] was 14% and the “Population Normal (%)” value [11] was 98%. For the same compound, the “Population Pyknosed Nuclei (%)” value [11] was 7%, the “Population Tubulin-Different-Phenotype (%)” value [11] was 3% and the “Total Cell Count” value [11] was 282. For the same compound, the “Population Apoptotic (%)” value [12] was 94%, the “Population Fragmented Nuclei (%)” value [12] was 10% and the “Population Healthy Nuclei (%)” value [12] was 84%. For the same compound, the “Population Membrane Permeable-Phenotype (%)” value [12] was 4%, the “Population Mitotic Cells (%)” value [12] was 5% and the “Population Pyknosed Nuclei (%)” value [12] was 5%. The “Population Tubulin-Different-Phenotype (%)” value [12] was 2% and the “Total Cell Count” value [12] was 344.
